Among the data in ChEMBL document CHEMBL3596117, “Identification of 3,5,6-substituted indolin-2-one's inhibitors of Aurora B by development of a luminescent kinase assay” (Bioorg Med Chem Lett, 2015) are IC50 and inhibition values, retold here.

Test [1] deals with T1, Aurora kinase B (Homo sapiens, UniProt Q96GD4). Briefly: Inhibition of aurora B kinase (unknown origin) using ATP and SB2 substrate incubated at 37 degC for 2 hrs by kinase-Glo reagent based luminescent kinase assay. The essentials:
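Aurora B at 300 ng/well with ATP and peptide substrate SB2 at optimized levels, DMSO below 2% by volume. Kinase activity was quantified by Kinase-Glo luminescence of the ATP remaining after the reaction. The assay was validated with 48 enzyme-containing and 48 enzyme-free wells for the Z′-factor. IC50 values were derived from this luminescent assay.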

The target of test [2] is T1, Aurora kinase B. Briefly: Inhibition of aurora B kinase (unknown origin) at 10 uM using ATP and SB2 substrate incubated at 37 degC for 2 hrs by kinase-Glo reagent based luminescent kinase assay. The essentials: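 Aurora B at 300 ng/well with ATP and peptide substrate SB2 at the optimized levels. DMSO was kept below 2% by volume. Activity was read by Kinase-Glo luminescence, which measures the ATP left after the reaction.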
For orientation: Kinase-Glo measures the ATP left after a reaction by luminescence.

pIC50: −log10 of the molar value.

T1 sequence (Q96GD4 whole entry): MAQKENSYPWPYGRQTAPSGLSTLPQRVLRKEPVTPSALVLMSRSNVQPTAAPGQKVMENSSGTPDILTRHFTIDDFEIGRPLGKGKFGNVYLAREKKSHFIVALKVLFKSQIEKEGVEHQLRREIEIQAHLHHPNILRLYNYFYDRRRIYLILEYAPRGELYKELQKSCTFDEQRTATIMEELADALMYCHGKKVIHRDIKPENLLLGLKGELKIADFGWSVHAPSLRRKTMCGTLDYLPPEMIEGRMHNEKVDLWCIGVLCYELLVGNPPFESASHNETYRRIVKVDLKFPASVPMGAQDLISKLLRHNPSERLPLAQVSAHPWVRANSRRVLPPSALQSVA

In the case of `O=C(Nc1ccc(F)cc1)Nc1cc2c(cc1N1CCOCC1)/C(=C/c1ccc3c(c1)OCO3)C(=O)N2`, the pIC50 (as a rule, −log10 of the IC50, conventionally taken in molar units) at Aurora kinase B [1] is 5.09.
With `O=C(Nc1ccc(C(F)(F)F)cc1)Nc1cc2c(cc1N1CCCC1)/C(=C/c1cccs1)C(=O)N2`, the inhibition (in general, the drop in the measured response relative to a control, in per cent) against Aurora kinase B [2] turned out to be 47%.
`CC(=O)Nc1cc2c(cc1N1CCOCC1)/C(=C/c1ccco1)C(=O)N2` showed an inhibition at Aurora kinase B [2] of under 30%.
Turning to `O=C(Nc1ccc(C(F)(F)F)cc1)Nc1cc2c(cc1N1CCCC1)/C(=C/c1ccc[nH]1)C(=O)N2`, the inhibition on Aurora kinase B [2] amounted to 97%. Moreover, the pIC50 against Aurora kinase B [1] was 5.74.
As to `CCc1ccc(Oc2cc3c(cc2NS(=O)(=O)c2ccc(C)cc2)NC(=O)C3)cc1`, on Aurora kinase B [2], the inhibition was under 30%.
On Aurora kinase B [2], `C=CCC1C(=O)Nc2cc(NC(=S)Nc3ccccc3OC)c(N(CCC)CCC)cc21` (stereo not given) came in with an inhibition of 35%.
On Aurora kinase B [2], `C=CCNC(=S)Nc1cc2c(cc1Oc1cc(C)cc(C)c1)C(Cc1ccccc1)C(=O)N2` (stereo not given) came in with an inhibition of under 30%.
The same measure, in the same setting: in the case of `C=CCNC(=S)Nc1cc2c(cc1N(CCC)CCC)/C(=C/c1ccc3c(c1)OCO3)C(=O)N2` it was 31%; in that of `CCN(CC)c1cc2c(cc1NC(C)=O)NC(=O)/C2=C\c1cccs1`, under 30%.
`CCC/C=C1\C(=O)Nc2cc(NC(C)=O)c(N(CC)CC)cc21` yielded an inhibition against Aurora kinase B [2] of under 30%.
For the compound `CCN(CC)c1cc2c(cc1NC(C)=O)NC(=O)/C2=C\c1ccc[nH]1`, the inhibition on Aurora kinase B [2] was 83%. Moreover, the pIC50 at Aurora kinase B [1] is 5.60.
The compound `COc1ccc(/C=C2\C(=O)Nc3cc(NC(C)=O)c(N4CCOCC4)cc32)cc1` showed an inhibition against Aurora kinase B [2] of under 30%.
`O=C(Nc1ccc(F)cc1)Nc1cc2c(cc1N1CCOCC1)/C(=C/c1ccc[nH]1)C(=O)N2` showed a pIC50 at Aurora kinase B [1] of 5.48.
For the compound `CCCCC1C(=O)Nc2cc(NC(=O)Nc3ccc(F)cc3)c(N3CCOCC3)cc21` (stereo not given), the inhibition against Aurora kinase B [2] was under 30%.
On the same count and under the same terms, next, `CCN(CC)c1cc2c(cc1NC(C)=O)NC(=O)/C2=C\c1ccccn1`: under 30%; `Cc1cc(C)cc(Oc2cc3c(cc2NC(=O)Nc2ccc(OC(F)(F)F)cc2)NC(=O)C3Cc2ccccc2)c1` (stereo not given): under 30%.
Same read-out and setting: next, `CCCCCCCNC(=O)Nc1cc2c(cc1N1CCN(C(=O)OCC)CC1)/C(=C/c1ccc[nH]1)C(=O)N2`: under 30%; `O=C(Nc1ccc(F)cc1)Nc1cc2c(cc1N1CCOCC1)/C(=C/c1ccc(F)cc1)C(=O)N2`: 65%; `CCCC1(C(=O)OCC)C(=O)Nc2cc(NC(C)=O)c(N3CCN(c4cccc(C)c4C)CC3)cc21` (stereo not given): under 30%.
Still for that read-out and setting: in the case of `O=C1Cc2cc(N3CCOCC3)c(NC(=O)Nc3ccc(F)cc3)cc2N1` it was under 30%; in that of `C=CCC1C(=O)Nc2cc(NC(=O)Nc3ccc(F)cc3)c(N(CCC)CCC)cc21` (stereo not given), under 30%; in that of `CCCC1(C(=O)OCC)C(=O)Nc2cc(NC(=O)Nc3ccc(F)cc3)c(N3CCN(c4cccc(C)c4C)CC3)cc21` (stereo not given), under 30%.
Turning to `Cc1cc(C)cc(Oc2cc3c(cc2NS(=O)(=O)c2ccc(F)cc2)NC(=O)C3Cc2ccccc2)c1` (stereo not given), the inhibition against Aurora kinase B [2] was under 30%.
